# Measured values of several laboratories.
# Protocols differ between the studies behind these lines.
# Dihydrofolate reductase: Dihydrofolate reductase (Bos taurus, UniProt P00376)
# HTR1A: 5-hydroxytryptamine receptor 1A (HTR1A, Homo sapiens, UniProt P08908)
# MAPK14: Mitogen-activated protein kinase 14 (MAPK14, Homo sapiens, UniProt Q16539)
SMILES,target,assay,IC50 [µM]
COc1ccc(N2N=C(C(=O)c3ccc(Nc4cnccn4)cc3)SC2=C(C#N)C#N)cc1,Dihydrofolate reductase,"enzyme activity, inhibitor",0.36
COc1cc(C=O)cc(OC)c1O,"Sucrase-isomaltase, intestinal (Si, Rattus norvegicus, UniProt P23739)","enzyme activity, inhibitor, absorbance",1110
CNCc1cc(-c2cc(O)ccc2OC(F)(F)F)ccc1F,"Estrogen receptor (ESR1, Homo sapiens, UniProt P03372, D538G)","coactivator recruitment, TR-FRET",~18
COc1ccccc1N1CCN(CC(C(=O)NC(C)(C)C)c2ccccc2)CC1 (stereo not drawn),HTR1A,"cAMP, antagonist, TR-FRET",0.376
c1ccc(-c2[nH]ccc2-c2ccnc3ccccc23)nc1,MAPK14,"enzyme activity, inhibitor, ADP detection",> 30
Cc1cc(O)c(-c2ccc([C@@H](C)CN(C)C)cc2)c2c1[nH]c(=O)c1sccc12,"Cyclin-dependent kinase 14, with cyclin Y (CDK14, Homo sapiens, UniProt O94921)","enzyme activity, inhibitor",> 1
Fc1ccc(Cc2[nH]nc(-c3ccccn3)c2-c2ccnc3ccccc23)cc1,MAPK14,"enzyme activity, inhibitor, ADP detection",3.5
NC(=O)c1nnn(Cc2cc(Cl)c(C(=O)c3ccc(Cl)cc3)c(Cl)c2)c1N,HTR1A,"cAMP, antagonist",1.75
c1ccc(-c2n[nH]cc2-c2ccncn2)nc1,MAPK14,"enzyme activity, inhibitor, ADP detection",1.5
COc1ccc(-n2nc(C(=O)c3ccc(Nc4cnccn4)cc3)sc2=N)cc1,Dihydrofolate reductase,"enzyme activity, inhibitor",11.7
c1ccc(Cn2cc(-c3ccnc4ccccc34)c(-c3ccccn3)n2)cc1,MAPK14,"enzyme activity, inhibitor, ADP detection",3
CC(=O)C1=NN(c2ccccc2)C(=C(C#N)C(=O)c2ccc(Nc3cnccn3)cc2)S1,Dihydrofolate reductase,"enzyme activity, inhibitor",1.95
